Measurements: PMC12716021 (Chemistry & Biodiversity, 2025)

How the values were obtained:
[1] = DPPH radical scavenging activity; settings: read-out: IC50 DPPH; in vitro; standard gallic acid
[2] = Ferric reducing antioxidant power; settings: read-out: IC50 FRAP; in vitro; standard gallic acid
[3] = NO scavenging activity; settings: read-out: IC50 NO; in vitro; standard gallic acid
Procedure, shortened: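 Sodium nitroprusside (10 mM, in sodium phosphate buffer pH 7.4) added to test compound ([…]) or distilled water as control, then incubated at 37°C for 2 h. Griess reagent added, and A540 read. NO scavenging % = (1 − A compound/A control) × 100.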

IC50 [1]: 105 µM
IC50 [2]: 117 µM
IC50 [3]: 78.5 µM
SMILES: O=C(O)c1cc(O)c(O)c(O)c1 [Gallic acid]
